GASC1 inh = inhibitors of GASC-1 (KDM4C) histone demethylase, primary screen, biochemical, single concentration HTS | GST-KDM4C 2-372, H3K9me3 peptide, LANCE TR-FRET | inhibition, % at 12.5 µM | Lysine-specific demethylase 4C (Homo sapiens), Q9H3R0 | hit rate 0.15% among 96,000 | AID 720574, 2013;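 active means mean replicate inhibition above about 25%, with at least 55% of replicates also reaching it, limit read from the data, passing the limit was not always enough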
Target sequence (Q9H3R0 2-372 limits assumed): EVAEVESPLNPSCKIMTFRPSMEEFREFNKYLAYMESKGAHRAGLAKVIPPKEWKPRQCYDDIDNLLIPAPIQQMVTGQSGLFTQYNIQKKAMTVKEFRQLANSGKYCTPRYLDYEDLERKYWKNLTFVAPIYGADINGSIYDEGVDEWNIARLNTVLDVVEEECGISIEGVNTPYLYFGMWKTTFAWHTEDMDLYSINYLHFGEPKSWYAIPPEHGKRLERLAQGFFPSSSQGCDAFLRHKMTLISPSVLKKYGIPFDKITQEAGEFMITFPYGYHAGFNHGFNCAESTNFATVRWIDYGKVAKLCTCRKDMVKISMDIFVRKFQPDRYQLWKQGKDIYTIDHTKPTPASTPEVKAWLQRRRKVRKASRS
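Compound: one test concentration per compound; Material: GST-GASC-1 enzyme fragment 2-372; Amount: GASC-1 enzyme at 10 nM final in reaction; Also added: H3K9me3 peptide substrate, Fe(II), 2-oxoglutarate; Technique: LANCE TR-FRET; Times: 30 min demethylation and 1 h detection at room temperature.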
IDH1 mut inh = inhibitors of IDH1 R132H reductase, primary screen, biochemical, plate reader, single point; inhibition, % at 10 µM; diaphorase/resazurin fluorescence, 60 min; Isocitrate dehydrogenase [NADP] cytoplasmic (Homo sapiens), O75874; hit rate 0.18% among 70,000; AID 624101, 2012; in the data active means inhibition above about 34%;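 further: 0% = DMSO and 100% = no enzyme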
T cruzi growth-1 = T. cruzi intracellular proliferation inhibitors, primary screen, cell-based, beta-gal Tulahuen parasites, NIH3T3 host, luminescence; T. cruzi beta-gal in NIH3T3, GalScreen luminescence, 90 h; inhibition, % at 8.34 µM; hit rate 5.9% among 77,000; AID 624255, 2012;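 active means mean inhibition above about 93%, with at least 55% of replicates each passing it, limit read from the data, passing the limit was not always enough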
T cruzi growth-2 = T. cruzi intracellular proliferation inhibitors, confirmation, cell-based, NIH3T3 host, beta-gal parasite, luminescence, cherry-pick; shares compounds with T cruzi growth-1; T. cruzi beta-gal in NIH3T3, GalScreen luminescence, 90 h; inhibition, % at 8.35 µM; hit rate 72% among 5,600; AID 651739, 2012;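 active means mean replicate inhibition above about 95% and at least 55% of replicates individually reaching it, limit read from the data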
T cruzi growth-3 = inhibitors of intracellular T. cruzi replication, confirmation, NIH3T3 host cells, beta-gal parasites, cherry-pick, set 2; T. cruzi beta-gal in NIH3T3, GalScreen luminescence, 90 h; hit rate 21% among 5,600; shares compounds with T cruzi growth-1; inhibition, % at 2.09 µM;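 active means mean inhibition above about 95%, with at least 55% of replicates also reaching it, limit read from the data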;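 further: plate controls were neutral control median for no effect and positive control median for full effect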
NIH3T3 tox = cytotoxicity in mouse NIH/3T3 fibroblasts, confirmation, cytotoxicity control for T. cruzi proliferation inhibitor project, cell-based, cherry-pick, single point; NIH/3T3 viability, CellTiter-Glo ATP luminescence, 90 h; shares compounds with T cruzi growth-1; cytotoxicity (signal decrease), % at 8.35 µM; AID 651742, 2012; hit rate 14% among 5,600;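 active means mean signal decrease across replicates above about 35% based on untreated-well scatter, with enough replicates individually passing, limit read from the data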;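 further: 0% = median of neutral control wells and 100% = median of positive control wells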
NIH3T3 tox 2 = NIH/3T3 fibroblast cytotoxicity, confirmation, cytotoxicity control, cell-based, cherry-pick, single point, set 2; shares compounds with T cruzi growth-1; NIH/3T3 viability, CellTiter-Glo ATP luminescence, 90 h; inhibition, % at 24.9 µM; hit rate 56% among 5,600; AID 651744, 2012;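 active means mean loss of cell viability signal at or above a set limit, and enough replicates individually reaching it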;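 further: 0% = median of neutral control wells and 100% = median of positive control wells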
An asterisk follows results filed as active. Only a selection was taken, and hits are over-represented in it overall.

What do the screens show for `COc1ccc(NC(=O)Nc2ccc3c(c2)C(=O)N([C@@H](C)CO)C[C@H](C)[C@H](CN(C)S(=O)(=O)c2ccc(C)cc2)OCCCC[C@@H](C)O3)cc1`?
GASC1 inh: 0.1; IDH1 mut inh: 1.0; T cruzi growth-1: 39.1

How did COc1cccc(-c2cccc(-c3nc(C(=O)N(C)C)cc4c3[C@H](CCO)N([S@@](=O)C(C)(C)C)C4)c2)c1 do in these assays?
GASC1 inh: -0.6; IDH1 mut inh: -0.2; T cruzi growth-1: -78.9

How did C[C@@H]1CN([C@H](C)CO)S(=O)(=O)c2ccc(-c3cncnc3)cc2O[C@H]1CN(C)Cc1ccccc1 do in these assays?
GASC1 inh: 1.8; IDH1 mut inh: -0.1; T cruzi growth-1: inconclusive; T cruzi growth-2: 91.4; T cruzi growth-3: 63.5; NIH3T3 tox: 52.4*; NIH3T3 tox 2: 68.3*

What do the screens show for `Cc1cc(C)c(NC(=O)C(C)N(c2ccccc2)S(C)(=O)=O)c(C)c1` (stereo not given)?
IDH1 mut inh: 0.2

What do the screens show for `O=C(NCc1ccc(F)cc1)[C@H]1[C@H](CO)[C@H]2Cn3c(ccc(C4=CCCCC4)c3=O)[C@@H]1N2`?
GASC1 inh: -3.1; T cruzi growth-1: -132.1

Results for CCCC#Cc1ccc([C@@H]2[C@@H](C#N)N(C(=O)C3CCCCC3)[C@H]2CO)cc1 ?
GASC1 inh: -1.6; T cruzi growth-1: 96.5*; T cruzi growth-2: 91.2; T cruzi growth-3: 106.1*; NIH3T3 tox: 25.7; NIH3T3 tox 2: 53.3*

How did C[C@@H]1CN([C@H](C)CO)C(=O)c2cccc(NC(=O)C3CCOCC3)c2O[C@@H]1CN(C)C(=O)NC1CCCCC1 do in these assays?
GASC1 inh: 0.6; IDH1 mut inh: -1.7; T cruzi growth-1: -28.2

Results for Cc1ccc(-c2ccc3c(c2)O[C@@H](CN(C)C(=O)Nc2ccc(F)cc2)[C@@H](C)CN([C@@H](C)CO)S3(=O)=O)cc1 ?
GASC1 inh: 0.0; IDH1 mut inh: -1.9; T cruzi growth-1: 120.7*; T cruzi growth-2: 97.1*; T cruzi growth-3: 65.9; NIH3T3 tox: 53.1*; NIH3T3 tox 2: 80.9*

What do the screens show for `COc1ccc(S(=O)(=O)Nc2ccc3c(c2)C(=O)N([C@H](C)CO)C[C@@H](C)[C@@H](CN(C)S(=O)(=O)c2ccc(Cl)cc2)OCCCC[C@@H](C)O3)cc1`?
GASC1 inh: -3.8; T cruzi growth-1: 91.0

How did Cc1noc(C)c1S(=O)(=O)N(C)C[C@H]1OCCCC[C@H](C)Oc2ccc(NC(=O)Nc3cccc4ccccc34)cc2C(=O)N([C@H](C)CO)C[C@@H]1C do in these assays?
GASC1 inh: -1.5; T cruzi growth-1: 115.6*; T cruzi growth-2: 100.7*; T cruzi growth-3: 41.4; NIH3T3 tox: 2.0; NIH3T3 tox 2: 34.5*

What do the screens show for `COc1cc(OC)c(OC)cc1CN1CCN(Cc2ccccn2)CC1`?
IDH1 mut inh: 0.2

How did O=C(CN1CCOCC1)N1CCCCN2[C@@H](CO)[C@@H](c3ccc(/C=C/c4ccccc4)cc3)[C@@H]2C1 do in these assays?
GASC1 inh: -2.1; T cruzi growth-1: 105.0*; T cruzi growth-2: 105.5*; T cruzi growth-3: 68.6; NIH3T3 tox: 24.2; NIH3T3 tox 2: 105.3*
